What all share (assay type): functional
Experiment [1] has as its system MCF7. In words: Down regulation of ATP1B4 gene expression in human MCF7 cells at IC50 after 48 hrs by cDNA microarray technique relative to control. The essentials:
(§1)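 8 × 10⁶ cells exposed 48 h to compound at its IC50 concentration; total RNA isolated with trizol/chloroform and RNeasy columns including on-column DNase step; RNA quantified by OD 260/280; DMSO-treated cultures as control.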

In experiment [2] the test system is MCF7. The experiment can be described thus: Down regulation of KIF3B gene expression in human MCF7 cells at IC50 after 48 hrs by cDNA microarray technique relative to control. The method in brief: (§2)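 Cells (8 × 10⁶) were cultured in DMEM with 10% heat-inactivated FBS at 37 °C under 5% CO₂. They were exposed for 48 h to compound at its IC₅₀, with DMSO-treated parallel cultures as controls (final DMSO ≤0.1% v/v). Total RNA was isolated by trizol/chloroform phase separation, RNeasy column cleanup and on-column DNase, then quantified by OD260/OD280. Expression was profiled by cDNA microarray relative to control.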

The test system of experiment [3] is HT-29. In words: Upregulation of PDE4B gene expression in human HT-29 cells at IC50 after 48 hrs by cDNA microarray technique relative to control.
In experiment [4] the test system is MCF7. The experiment can be described thus: Down regulation of ZNF336 gene expression in human MCF7 cells at IC50 after 48 hrs by cDNA microarray technique relative to control.
In experiment [5] the test system is HT-29. In words: Down regulation of FUT9 gene expression in human HT-29 cells at IC50 after 48 hrs by cDNA microarray technique relative to control. The method in brief: as §2
The subject of experiment [6] is HT-29. In words: Down regulation of MOG gene expression in human HT-29 cells at IC50 after 48 hrs by cDNA microarray technique relative to control.
Experiment [7] concerns HT-29. The experiment can be described thus: Down regulation of TCP10 gene expression in human HT-29 cells at IC50 after 48 hrs by cDNA microarray technique relative to control.
Experiment [8] concerns MCF7. In words: Upregulation of ROS1 gene expression in human MCF7 cells at IC50 after 48 hrs by cDNA microarray technique relative to control.
Experiment [9] has as its system MCF7. The experiment can be described thus: Upregulation of ADPN gene expression in human MCF7 cells at IC50 after 48 hrs by cDNA microarray technique relative to control.
The subject of experiment [10] is HT-29. In words: Down regulation of POU6F1 gene expression in human HT-29 cells at IC50 after 48 hrs by cDNA microarray technique relative to control.
Experiment [11] deals with HT-29. In words: Down regulation of SLC28A2 gene expression in human HT-29 cells at IC50 after 48 hrs by cDNA microarray technique relative to control.
The subject of experiment [12] is MCF7. The experiment can be described thus: Upregulation of LCN12 gene expression in human MCF7 cells at IC50 after 48 hrs by cDNA microarray technique relative to control.
In experiment [13] the test system is MCF7. In words: Upregulation of MGC2474 gene expression in human MCF7 cells at IC50 after 48 hrs by cDNA microarray technique relative to control.
The subject of experiment [14] is HT-29. In words: Down regulation of TAF5L gene expression in human HT-29 cells at IC50 after 48 hrs by cDNA microarray technique relative to control.
The test system of experiment [15] is HT-29. In words: Down regulation of HSPA1A gene expression in human HT-29 cells at IC50 after 48 hrs by cDNA microarray technique relative to control. The method in brief: as §2
Experiment [16] has as its system HT-29. In words: Down regulation of IL26 gene expression in human HT-29 cells at IC50 after 48 hrs by cDNA microarray technique relative to control. The method in brief:
as §2

For experiment [17], the system named is HT-29. The experiment can be described thus: Down regulation of ARL10B gene expression in human HT-29 cells at IC50 after 48 hrs by cDNA microarray technique relative to control. The method in brief:
as §1

Experiment [18] concerns HT-29. In words: Down regulation of HNRPAB gene expression in human HT-29 cells at IC50 after 48 hrs by cDNA microarray technique relative to control. The method in brief:
as §2

The test system of experiment [19] is HT-29. The experiment can be described thus: Down regulation of ZFYVE9 gene expression in human HT-29 cells at IC50 after 48 hrs by cDNA microarray technique relative to control.
In experiment [20] the test system is HT-29. In words: Down regulation of EML2 gene expression in human HT-29 cells at IC50 after 48 hrs by cDNA microarray technique relative to control. The essentials:
as §2

The test system of experiment [21] is HT-29. In words: Down regulation of MDGA1 gene expression in human HT-29 cells at IC50 after 48 hrs by cDNA microarray technique relative to control.
Experiment [22] relates to MCF7. In words: Upregulation of ANKRD35 gene expression in human MCF7 cells at IC50 after 48 hrs by cDNA microarray technique relative to control.
In experiment [23] the test system is MCF7. The experiment can be described thus: Upregulation of AY232284 gene expression in human MCF7 cells at IC50 after 48 hrs by cDNA microarray technique relative to control.
In experiment [24] the test system is MCF7. The experiment can be described thus: Upregulation of MAGEA2B gene expression in human MCF7 cells at IC50 after 48 hrs by cDNA microarray technique relative to control.
Experiment [25] deals with MCF7. The experiment can be described thus: Down regulation of ZNF354A gene expression in human MCF7 cells at IC50 after 48 hrs by cDNA microarray technique relative to control.
Experiment [26] has as its system MCF7. The experiment can be described thus: Down regulation of TAS2R40 gene expression in human MCF7 cells at IC50 after 48 hrs by cDNA microarray technique relative to control.
Experiment [27] has as its system MCF7. The experiment can be described thus: Down regulation of C11orf8 gene expression in human MCF7 cells at IC50 after 48 hrs by cDNA microarray technique relative to control. The essentials: as §1
Experiment [28] concerns MCF7. The experiment can be described thus: Down regulation of P2RY13 gene expression in human MCF7 cells at IC50 after 48 hrs by cDNA microarray technique relative to control.
Experiment [29] has as its system MCF7. In words: Down regulation of CNIH3 gene expression in human MCF7 cells at IC50 after 48 hrs by cDNA microarray technique relative to control. The essentials:
as §1

Experiment [30] deals with MCF7. The experiment can be described thus: Down regulation of C9orf125 gene expression in human MCF7 cells at IC50 after 48 hrs by cDNA microarray technique relative to control. The essentials:
as §1

In experiment [31] the test system is HT-29. In words: Upregulation of CDH15 gene expression in human HT-29 cells at IC50 after 48 hrs by cDNA microarray technique relative to control.
For experiment [32], the system named is HT-29. The experiment can be described thus: Down regulation of PRO1855 gene expression in human HT-29 cells at IC50 after 48 hrs by cDNA microarray technique relative to control.
Experiment [33] has as its system HT-29. The experiment can be described thus: Down regulation of MGC2654 gene expression in human HT-29 cells at IC50 after 48 hrs by cDNA microarray technique relative to control.
In experiment [34] the test system is HT-29. In words: Down regulation of SFRS5 gene expression in human HT-29 cells at IC50 after 48 hrs by cDNA microarray technique relative to control.
The test system of experiment [35] is HT-29. In words: Down regulation of RHOV gene expression in human HT-29 cells at IC50 after 48 hrs by cDNA microarray technique relative to control. The method in brief: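 HT-29 cells were grown in DMEM with 10% heat-inactivated FBS at 37 °C under 5% CO2. Cultures of 8 × 10⁶ cells were treated for 48 h; controls got DMSO at ≤0.1% v/v final. Cells were detached with PBS-EDTA and total RNA was extracted with trizol/chloroform and RNeasy columns with on-column DNase. RNA was quantified by OD 260/280 before cDNA microarray comparison with control.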

Experiment [36] deals with HT-29. The experiment can be described thus: Down regulation of LIR9 gene expression in human HT-29 cells at IC50 after 48 hrs by cDNA microarray technique relative to control. The method in brief:
as §2

Take `COC(CN(c1ccccc1CO)S(=O)(=O)c1ccccc1[N+](=O)[O-])n1cnc2ncnc(Cl)c21` (racemic): the “fold change (FC)” value was -2.07 in the experiment on MCF7 [1]; -2.14 in the experiment on MCF7 [2]; 3.84 in the experiment on HT-29 [3]; -2.45 in the experiment with MCF7 [4]; -2.25 in the experiment with HT-29 [5]; -2.65 in the experiment on HT-29 [6]. Further, the “fold change (FC)” value in the experiment with HT-29 [7] is on record as -2.75; in the experiment with MCF7 [8], 2.59; with MCF7 [9], 2.37; in the experiment with HT-29 [10] it was -3.13; in the experiment on HT-29 [11], -3.32; in the experiment on MCF7 [12] it was 2.24. Also, the “fold change (FC)” value with MCF7 [13] is listed as 2.23.

For the compound `O=C(OCC1c2ccccc2-c2ccccc21)N1CC(n2cnc3c(Cl)ncnc32)OCc2ccccc21` (racemic), the “fold change (FC)” value was -2.18 in the experiment on HT-29 [14]; -2.2 in the experiment on HT-29 [15]; -2.22 in the experiment on HT-29 [16]; -2.27 in the experiment with HT-29 [17]; -2.45 in the experiment with HT-29 [18]; -2.52 in the experiment with HT-29 [19]. The “fold change (FC)” value with HT-29 [20] was -2.82; in the experiment with HT-29 [21], -3.92; in the experiment with MCF7 [22], 6.08; in the experiment with MCF7 [23] it was 3.98; in the experiment with MCF7 [24] it was 2.53; in the experiment on MCF7 [25], -2.05. For the same compound, the “fold change (FC)” value in the experiment on MCF7 [26] is listed as -2.85; in the experiment with MCF7 [27], -2.88; with MCF7 [28], -3.05; with MCF7 [29], -3.32; with MCF7 [30], -3.38; in the experiment with HT-29 [31] it was 2.06. The “fold change (FC)” value with HT-29 [32] is -2; in the experiment on HT-29 [33], -2.02; in the experiment on HT-29 [34] it was -2.06; in the experiment with HT-29 [35], -2.07; with HT-29 [36] it was -2.08.

For the origin of these results see ChEMBL document CHEMBL1821604, “Anticancer activity and cDNA microarray studies of a (RS)-1,2,3,5-tetrahydro-4,1-benzoxazepine-3-yl]-6-chloro-9H-purine, and an acyclic (RS)-O,N-acetalic 6-chloro-7H-purine” (Eur J Med Chem, 2011).
